Columns and labels:
[1] = target: Receptor-type tyrosine-protein kinase FLT3 (Homo sapiens) (UniProt P36888); assay: Inhibition of FLT3 at 10 uM by HotSpot assay
[2] = target: Receptor-type tyrosine-protein kinase FLT3 (Homo sapiens, UniProt P36888); assay: Inhibition of FLT3 by HotSpot assay
SK-MEL-5 = assay: Cytotoxicity against human SK-MEL-5 cells assessed as cell growth at 1 uM after 48 hrs by sulforhodamine B assay; type: functional; conditions: SK-MEL-5, 48 h, read-out: Activity
NCI-H460 = assay: Cytotoxicity against human NCI-H460 cells assessed as cell growth at 1 uM after 48 hrs by sulforhodamine B assay; type: functional; conditions: NCI-H460, 48 h, read-out: Activity
786-0 = assay: Cytotoxicity against human 786-0 cells assessed as cell growth at 10 uM after 48 hrs by sulforhodamine B assay; type: functional; conditions: 786-0, 48 h, read-out: Activity
PC-3 = assay: Cytotoxicity against human PC3 cells assessed as cell growth at 10 uM after 48 hrs by sulforhodamine B assay; type: functional; conditions: PC-3, 48 h, read-out: Activity
UO-31 = assay: Cytotoxicity against human UO31 cells assessed as cell growth at 10 uM after 48 hrs by sulforhodamine B assay; type: functional; conditions: UO-31, 48 h, read-out: Activity
HCC 2998 = assay: Cytotoxicity against human HCC2998 cells assessed as cell growth at 1 uM after 48 hrs by sulforhodamine B assay; type: functional; conditions: HCC 2998, 48 h, read-out: Activity
SF-295 = assay: Cytotoxicity against human SF295 cells assessed as cell growth at 100 nM after 48 hrs by sulforhodamine B assay; type: functional; conditions: SF-295, 48 h, read-out: Activity
MCF7 [3] = assay: Growth inhibition of human MCF7 cells after 48 hrs by sulforhodamine B assay; type: functional; conditions: MCF7, 48 h
How it was run: (§1)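 NCI 60-cell screen, five-dose mode. Cells grown in RPMI 1640 with 5% FBS and 2 mM L-glutamine and plated at 5000-40,000 cells/well according to doubling time. After 24 h preincubation, a Tz plate was TCA-fixed. Five concentrations (10-fold or 1/2 log dilutions) were applied for 48 h at 37 °C. SRB staining read at 515 nm. IC50 taken from [(Ti-Tz)/(C-Tz)]×100 = 50.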

RXF 393 = assay: Cytotoxicity against human RXF393 cells assessed as cell growth at 1 uM after 48 hrs by sulforhodamine B assay; type: functional; conditions: RXF 393, 48 h, read-out: Activity
SK-MEL-28 [4] = assay: Cytotoxicity against human SK-MEL-28 cells assessed as cell growth at 10 uM after 48 hrs by sulforhodamine B assay; type: functional; conditions: SK-MEL-28, 48 h, read-out: Activity
SR = assay: Growth inhibition of human SR cells after 48 hrs by sulforhodamine B assay; type: functional; how it was run: as §1
NCI-H226 [5] = assay: Cytotoxicity against human NCI-H226 cells assessed as cell growth at 0.01 uM after 48 hrs by sulforhodamine B assay; type: functional; conditions: NCI-H226, 48 h, read-out: Activity
MCF7 [6] = assay: Cytotoxicity against human MCF7 cells assessed as cell growth at 1 uM after 48 hrs by sulforhodamine B assay; type: functional; conditions: MCF7, 48 h, read-out: Activity
NCI-H226 [7] = assay: Cytotoxicity against human NCI-H226 cells assessed as cell growth at 1 uM after 48 hrs by sulforhodamine B assay; type: functional; conditions: NCI-H226, 48 h, read-out: Activity
SK-MEL-28 [8] = assay: Cytotoxicity against human SK-MEL-28 cells assessed as cell growth at 100 nM after 48 hrs by sulforhodamine B assay; type: functional; conditions: SK-MEL-28, 48 h, read-out: Activity

Sequence of Receptor-type tyrosine-protein kinase FLT3 (P36888 whole entry): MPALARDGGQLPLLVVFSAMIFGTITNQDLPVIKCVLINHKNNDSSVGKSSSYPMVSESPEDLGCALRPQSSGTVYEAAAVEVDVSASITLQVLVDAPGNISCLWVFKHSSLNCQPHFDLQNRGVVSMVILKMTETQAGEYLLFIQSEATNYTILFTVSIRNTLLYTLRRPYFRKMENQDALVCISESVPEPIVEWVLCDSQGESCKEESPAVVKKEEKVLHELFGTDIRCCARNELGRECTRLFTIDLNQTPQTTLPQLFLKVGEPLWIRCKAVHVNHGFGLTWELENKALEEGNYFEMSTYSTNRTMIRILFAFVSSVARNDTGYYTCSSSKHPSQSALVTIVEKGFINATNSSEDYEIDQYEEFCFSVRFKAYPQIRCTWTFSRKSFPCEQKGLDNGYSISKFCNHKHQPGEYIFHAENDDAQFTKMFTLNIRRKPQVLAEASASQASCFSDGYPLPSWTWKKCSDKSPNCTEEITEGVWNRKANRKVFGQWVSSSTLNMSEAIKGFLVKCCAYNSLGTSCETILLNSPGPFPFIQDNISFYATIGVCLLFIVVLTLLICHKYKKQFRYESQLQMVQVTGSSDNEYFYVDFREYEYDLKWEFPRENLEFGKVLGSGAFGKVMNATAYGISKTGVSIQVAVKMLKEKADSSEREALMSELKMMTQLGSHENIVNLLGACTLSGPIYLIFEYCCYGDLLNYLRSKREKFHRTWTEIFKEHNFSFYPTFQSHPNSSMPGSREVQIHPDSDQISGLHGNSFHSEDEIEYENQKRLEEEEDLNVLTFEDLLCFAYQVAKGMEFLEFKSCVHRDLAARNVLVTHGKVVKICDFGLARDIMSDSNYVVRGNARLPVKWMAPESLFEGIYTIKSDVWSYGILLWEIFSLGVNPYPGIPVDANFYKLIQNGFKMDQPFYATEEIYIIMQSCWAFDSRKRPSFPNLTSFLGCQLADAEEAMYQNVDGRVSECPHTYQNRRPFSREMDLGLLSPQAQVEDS
Sequence of Receptor-type tyrosine-protein kinase FLT3 (Homo sapiens) (P36888 whole entry): as above

COc1cc(C)cc(-c2c(-c3ccnc(-c4ccc(N(C)C)cc4)c3)cnn2CC#N)c1
inhibition [1]: 82.3% | IC50 [2]: 1.74 µM | growth at 1 µM (SK-MEL-5): -31% | growth at 1 µM (NCI-H460): -53% | growth at 10 µM (786-0): 6% | growth at 10 µM (PC-3): 4% | growth at 10 µM (UO-31): 7%

COc1cc(C)cc(-c2nn(CC#N)cc2-c2ccc(-c3cccc(C(C)=O)c3)nc2)c1
growth at 1 µM (HCC 2998): -17% | growth at 1 µM (SK-MEL-5): -13% | growth at 0.1 µM (SF-295): 75% | GI50 (MCF7 [3]): 2.05 µM | LC50 (MCF7 [3]): > 100 µM | TGI (MCF7 [3]): 15.9 µM | growth at 1 µM (RXF 393): -58% | growth at 10 µM (SK-MEL-28 [4]): -1% | GI50 (SR): 1.62 µM | LC50 (concentration killing 50% of cells) (SR): > 100 µM | TGI (SR): > 100 µM | growth at 0.01 µM (NCI-H226 [5]): 88% | growth at 1 µM (NCI-H460): -27% | growth at 1 µM (MCF7 [6]): 7% | growth at 1 µM (NCI-H226 [7]): 29% | growth at 10 µM (PC-3): 1% | growth at 10 µM (UO-31): -6% | growth at 0.1 µM (SK-MEL-28 [8]): 74%

Cc1cc(O)cc(-c2nn(CC#N)cc2-c2ccnc(-c3ccc(N(C)C)cc3)c2)c1
growth at 1 µM (HCC 2998): 13% | growth at 1 µM (SK-MEL-5): -26% | growth at 0.1 µM (SF-295): 78% | GI50 (MCF7 [3]): 0.975 µM | LC50 (MCF7 [3]): 69.9 µM | TGI (MCF7 [3]): 13.9 µM | growth at 1 µM (RXF 393): -32% | growth at 10 µM (SK-MEL-28 [4]): -31% | GI50 (SR): 2.64 µM | LC50 (concentration killing 50% of cells) (SR): > 100 µM | TGI (SR): > 100 µM | growth at 0.01 µM (NCI-H226 [5]): 94% | growth at 1 µM (MCF7 [6]): 10% | growth at 10 µM (786-0): -49% | growth at 1 µM (NCI-H226 [7]): 19% | growth at 10 µM (PC-3): -9% | growth at 10 µM (UO-31): -19% | growth at 0.1 µM (SK-MEL-28 [8]): 96%

Cc1cc(O)cc(-c2nn(CC#N)cc2-c2ccnc(-c3ccc(Oc4ccccc4)cc3)c2)c1
growth at 1 µM (HCC 2998): -94% | growth at 0.1 µM (SF-295): 87% | GI50 (MCF7 [3]): 2.23 µM | LC50 (MCF7 [3]): 21.9 µM | TGI (MCF7 [3]): 5.48 µM | growth at 1 µM (RXF 393): -58% | growth at 10 µM (SK-MEL-28 [4]): -100% | GI50 (SR): 3.77 µM | LC50 (concentration killing 50% of cells) (SR): > 100 µM | TGI (SR): 37.2 µM | growth at 0.01 µM (NCI-H226 [5]): 89% | growth at 1 µM (NCI-H460): -79% | growth at 1 µM (MCF7 [6]): -34% | growth at 10 µM (786-0): -93% | growth at 1 µM (NCI-H226 [7]): 6% | growth at 10 µM (PC-3): -60% | growth at 10 µM (UO-31): -81% | growth at 0.1 µM (SK-MEL-28 [8]): 95%

COc1cc(C)cc(-c2nn(CC#N)cc2-c2ccnc(-c3ccc(N(C)C)cc3)c2)c1
growth at 1 µM (HCC 2998): -51% | growth at 1 µM (SK-MEL-5): -40% | growth at 0.1 µM (SF-295): 3% | GI50 (MCF7 [3]): 0.0664 µM | LC50 (MCF7 [3]): > 100 µM | TGI (MCF7 [3]): 22.7 µM | growth at 1 µM (RXF 393): -21% | growth at 10 µM (SK-MEL-28 [4]): 13% | GI50 (SR): 0.461 µM | LC50 (concentration killing 50% of cells) (SR): > 100 µM | TGI (SR): > 10 µM | growth at 0.01 µM (NCI-H226 [5]): 105% | growth at 1 µM (NCI-H460): -27% | growth at 1 µM (MCF7 [6]): 7% | growth at 10 µM (786-0): -36% | growth at 1 µM (NCI-H226 [7]): 3% | growth at 0.1 µM (SK-MEL-28 [8]): 44%

COc1cc(C)cc(-c2c(-c3ccnc(-c4ccc(C(C)=O)cc4)c3)cnn2CC#N)c1
growth at 1 µM (HCC 2998): 2% | growth at 1 µM (SK-MEL-5): -37% | growth at 0.1 µM (SF-295): 85% | GI50 (MCF7 [3]): 3.25 µM | LC50 (MCF7 [3]): > 100 µM | TGI (MCF7 [3]): > 100 µM | growth at 1 µM (RXF 393): -27% | growth at 10 µM (SK-MEL-28 [4]): 46% | GI50 (SR): 2.87 µM | LC50 (concentration killing 50% of cells) (SR): > 100 µM | TGI (SR): > 100 µM | growth at 0.01 µM (NCI-H226 [5]): 93% | growth at 1 µM (NCI-H460): -9% | growth at 1 µM (MCF7 [6]): 16% | growth at 10 µM (786-0): 20% | growth at 1 µM (NCI-H226 [7]): 34% | growth at 10 µM (PC-3): 27% | growth at 10 µM (UO-31): 15% | growth at 0.1 µM (SK-MEL-28 [8]): 95%
